ChEMBL document CHEMBL4038328, “Structure-Guided Optimization of HIV Integrase Strand Transfer Inhibitors” (J Med Chem, 2017)

Experiments:
[1] = Inhibition of HIV1 integrase 3' processing activity using 5'-end 32P labeled DNA substrate measured after 2 hrs by PAGE based phosphor imaging method; design: species or system Human immunodeficiency virus 1
In short: (§1)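 Gel-based assay, Mg2+ cofactor: 400 nM integrase with 20 nM DNA substrate 5′-32P-labeled on transferred strand in 50 mM MOPS pH 7.2, 7.5 mM MgCl2, 14 mM 2-mercaptoethanol, inhibitor or DMSO; 2 h at 37 °C. Stopped with formamide/SDS loading buffer; products resolved on 16% denaturing polyacrylamide gels, quantified by phosphorimaging.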

[2] = system: Human immunodeficiency virus 1; experiment: Antiviral activity against VSV-G pseudotyped HIV1 harboring integrase G140S/Q148H double mutant infected in HOS cells pretreated […] for 3 hrs followed by viral infection measured after 48 hrs by luciferase reporter gene assay; format: functional, cell-based; details: Human immunodeficiency virus 1, HOS
In short: (§2)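 Single-round luciferase HIV-1 vector (pNLNgoMIVR−ΔLUC carrying WT or mutant IN) was pseudotyped with VSV-g by calcium phosphate co-transfection of 293 cells, and supernatant was harvested after 48 h. HOS cells were seeded at 4000/well in DMEM with 5% FBS and 5% newborn calf serum. They were pretreated 3 h at 37 °C with 5–0.0001 μM (11 serial dilutions), then infected for 48 h. Luminescence was normalized to untreated cells, and EC50 came from nonlinear regression.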

[3] = Inhibition of HIV1 integrase strand transfer activity using 5'-end 32P labeled DNA substrate measured after 2 hrs by PAGE based phosphor imaging method; design: species or system Human immunodeficiency virus 1; in short: as §1
[4] = system: Human immunodeficiency virus 1; experiment: Antiviral activity against VSV-G pseudotyped HIV1 harboring integrase N155H mutant infected in HOS cells pretreated […] for 3 hrs followed by viral infection measured after 48 hrs by luciferase reporter gene assay; format: functional, cell-based; details: Human immunodeficiency virus 1, HOS; in short: as §2
[5] = system: Human immunodeficiency virus 1; experiment: Selectivity ratio of EC50 for VSV-G pseudotyped HIV1 harboring integrase Y143R mutant infected in HOS cells to EC50 for VSV-G pseudotyped HIV1 harboring wild-type integrase infected in HOS cells; format: functional
In short: (§3)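 Fold change is the EC50 against the mutant-IN vector divided by the EC50 against the WT-IN vector. Both come from the single-round luciferase infectivity assay in HOS cells, with a 3 h compound pretreatment followed by 48 h infection.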

[6] = system: Human immunodeficiency virus 1; experiment: Antiviral activity against VSV-G pseudotyped HIV1 harboring wild-type integrase infected in HOS cells pretreated […] for 3 hrs followed by viral infection measured after 48 hrs by luciferase reporter gene assay; format: functional, cell-based; details: Human immunodeficiency virus 1, HOS; in short: as §2
[7] = system: HOS; experiment: Cytotoxicity against HOS cells assessed as reduction in cell viability after 48 hrs by ATPLite luminescence assay; format: cell-based; details: human, hos, 48 h
In short: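 HOS cells seeded at 4000 per well the day before, exposed to compounds over 250 to 0.05 μM at 37 °C for 48 h. ATP measured by luminescence after lysis and 20 min signal development at room temperature.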

[8] = system: Human immunodeficiency virus 1; experiment: Antiviral activity against VSV-G pseudotyped HIV1 harboring integrase Y143R mutant infected in HOS cells pretreated […] for 3 hrs followed by viral infection measured after 48 hrs by luciferase reporter gene assay; format: functional, cell-based; details: Human immunodeficiency virus 1, HOS; in short: as §2
[9] = system: Human immunodeficiency virus 1; experiment: Selectivity ratio of EC50 for VSV-G pseudotyped HIV1 harboring integrase N155H mutant infected in HOS cells to EC50 for VSV-G pseudotyped HIV1 harboring wild-type integrase infected in HOS cells; format: functional; in short: as §3
[10] = system: Human immunodeficiency virus 1; experiment: Selectivity ratio of EC50 for VSV-G pseudotyped HIV1 harboring integrase G140S/Q148H mutant infected in HOS cells to EC50 for VSV-G pseudotyped HIV1 harboring wild-type integrase infected in HOS cells; format: functional; in short: as §3
[11] = system: Human immunodeficiency virus 1; experiment: Antiviral activity against VSV-G pseudotyped HIV1 harboring integrase T66I mutant infected in HOS cells pretreated […] for 3 hrs followed by viral infection measured after 48 hrs by luciferase reporter gene assay; format: functional, cell-based; details: Human immunodeficiency virus 1, HOS; in short: as §2
[12] = system: Human immunodeficiency virus 1; experiment: Antiviral activity against VSV-G pseudotyped HIV1 harboring integrase R263K mutant infected in HOS cells pretreated […] for 3 hrs followed by viral infection measured after 48 hrs by luciferase reporter gene assay; format: functional, cell-based; details: Human immunodeficiency virus 1, HOS; in short: as §2
[13] = system: Human immunodeficiency virus 1; experiment: Antiviral activity against VSV-G pseudotyped HIV1 harboring integrase E92Q mutant infected in HOS cells pretreated […] for 3 hrs followed by viral infection measured after 48 hrs by luciferase reporter gene assay; format: functional, cell-based; details: Human immunodeficiency virus 1, HOS; in short: as §2
[14] = system: Human immunodeficiency virus 1; experiment: Selectivity ratio of EC50 for VSV-G pseudotyped HIV1 harboring integrase H51Y/R263K double mutant infected in HOS cells to EC50 for VSV-G pseudotyped HIV1 harboring wild-type integrase infected in HOS cells; format: functional; in short: as §3
[15] = system: Human immunodeficiency virus 1; experiment: Antiviral activity against VSV-G pseudotyped HIV1 harboring integrase G118R mutant infected in HOS cells pretreated […] for 3 hrs followed by viral infection measured after 48 hrs by luciferase reporter gene assay; format: functional, cell-based; details: Human immunodeficiency virus 1, HOS; in short: as §2
[16] = system: Human immunodeficiency virus 1; experiment: Selectivity ratio of EC50 for VSV-G pseudotyped HIV1 harboring integrase H51Y mutant infected in HOS cells to EC50 for VSV-G pseudotyped HIV1 harboring wild-type integrase infected in HOS cells; format: functional; in short: as §3
[17] = system: Human immunodeficiency virus 1; experiment: Antiviral activity against VSV-G pseudotyped HIV1 harboring integrase H51Y/R263K double mutant infected in HOS cells pretreated […] for 3 hrs followed by viral infection measured after 48 hrs by luciferase reporter gene assay; format: functional, cell-based; details: Human immunodeficiency virus 1, HOS; in short: as §2
[18] = system: Human immunodeficiency virus 1; experiment: Selectivity ratio of EC50 for VSV-G pseudotyped HIV1 harboring integrase T66I mutant infected in HOS cells to EC50 for VSV-G pseudotyped HIV1 harboring wild-type integrase infected in HOS cells; format: functional; in short: as §3
[19] = system: Human immunodeficiency virus 1; experiment: Selectivity ratio of EC50 for VSV-G pseudotyped HIV1 harboring integrase R263K mutant infected in HOS cells to EC50 for VSV-G pseudotyped HIV1 harboring wild-type integrase infected in HOS cells; format: functional; in short: as §3
[20] = system: Human immunodeficiency virus 1; experiment: Antiviral activity against VSV-G pseudotyped HIV1 harboring integrase H51Y mutant infected in HOS cells pretreated […] for 3 hrs followed by viral infection measured after 48 hrs by luciferase reporter gene assay; format: functional, cell-based; details: Human immunodeficiency virus 1, HOS; in short: as §2
[21] = system: Human immunodeficiency virus 1; experiment: Selectivity ratio of EC50 for VSV-G pseudotyped HIV1 harboring integrase E92Q mutant infected in HOS cells to EC50 for VSV-G pseudotyped HIV1 harboring wild-type integrase infected in HOS cells; format: functional; in short: as §3
[22] = system: Human immunodeficiency virus 1; experiment: Selectivity ratio of EC50 for VSV-G pseudotyped HIV1 harboring integrase G118R mutant infected in HOS cells to EC50 for VSV-G pseudotyped HIV1 harboring wild-type integrase infected in HOS cells; format: functional; in short: as §3

| Compound | IC50 [1] [nM] | EC50 [2] [nM] | IC50 [3] [nM] | EC50 [4] [nM] | Ratio EC50 [5] | EC50 [6] [nM] | CC50 [7] [nM] | EC50 [8] [nM] | Ratio EC50 [9] | Ratio EC50 [10] | also measured |
| --- | --- | --- | --- | --- | --- | --- | --- | --- | --- | --- | --- |
| CN(C)CCCc1cnc2c(c1)c(N)c(C(=O)NCc1ccc(F)cc1F)c(=O)n2O | 3000 | 32 | 14 | 29 | 1 | 6.1 | 5000 | 7 | 5 | 5 |  |
| CC(=O)OCCCc1cnc2c(c1)c(N)c(C(=O)NCc1ccc(F)cc1F)c(=O)n2O | 14300 | 13 | 10 | 5.4 | 2 | 1.4 | > 250000 | 2.9 | 4 | 9 | EC50 [11]: 0.75 nM; EC50 [12]: 1.8 nM; EC50 [13]: 1.2 nM; Ratio EC50 [14]: 3; EC50 [15]: 5.9 nM; Ratio EC50 [16]: 0.6; EC50 [17]: 3.9 nM; Ratio EC50 [18]: 0.5; Ratio EC50 [19]: 1; EC50 [20]: 0.8 nM; Ratio EC50 [21]: 1; Ratio EC50 [22]: 4 |
| Nc1c(C(=O)NCc2ccc(F)cc2F)c(=O)n(O)c2ncc(CCc3ccccc3)cc12 | 48000 | 140 | 14 | 21 | 1 | 5.6 | 18000 | 5.5 | 4 | 25 |  |
| COc1ccc2c(N)c(C(=O)NCc3ccc(F)cc3F)c(=O)n(O)c2n1 | 18000 | 3600 | 11 | 400 | 2 | 30 | 2200 | 62 | 13 | 120 |  |
| Nc1c(C(=O)NCc2ccc(F)cc2F)c(=O)n(O)c2ncc(CCCCc3ccccc3)cc12 | 42000 | 128 |  | 39 | 0.4 | 11 | 13000 | 4.7 | 4 | 12 |  |
| COC(=O)CNc1c(C(=O)NCc2ccc(F)cc2F)c(=O)n(O)c2ncc(CCCCCO)cc12 | 2100 | 42 | 4 | 11 | 1 | 3.3 | > 250000 | 3.5 | 3 | 13 |  |
| CC(=O)OCCCCCc1cnc2c(c1)c(NCCO)c(C(=O)NCc1ccc(F)cc1F)c(=O)n2O |  | 5.3 |  | 10 | 0.8 | 5.3 | > 100000 | 4.1 | 2 | 1 | EC50 [11]: 1.2 nM; EC50 [12]: 3.6 nM; EC50 [13]: 3.8 nM; Ratio EC50 [14]: 3; EC50 [15]: 15 nM; Ratio EC50 [16]: 1; EC50 [17]: 15 nM; Ratio EC50 [18]: 0.2; Ratio EC50 [19]: 0.7; EC50 [20]: 7.4 nM; Ratio EC50 [21]: 0.7; Ratio EC50 [22]: 3 |
| Nc1c(C(=O)NCc2ccc(F)cc2F)c(=O)n(O)c2ncc(CCCOCCO)cc12 | 1500 | 35 | 2 | 4.2 | 0.8 | 1.6 | > 250000 | 1.2 | 3 | 22 |  |
| CN(C)C(=O)/C=C/c1cnc2c(c1)c(N)c(C(=O)NCc1ccc(F)cc1F)c(=O)n2O |  | 58 | 5 | 15 | 5 | 1.6 | > 250000 | 7.2 | 9 | 36 |  |
| COC(=O)CCc1cnc2c(c1)c(NCCO)c(C(=O)NCc1ccc(F)cc1F)c(=O)n2O | 3200 | 16 | 3.1 | 3.9 | 0.9 | 4.1 | > 250000 | 3.8 | 1 | 4 | EC50 [11]: 0.62 nM; EC50 [12]: 6.5 nM; EC50 [13]: 2.7 nM; Ratio EC50 [14]: 0.9; EC50 [15]: 4.8 nM; Ratio EC50 [16]: 2; EC50 [17]: 2.5 nM; Ratio EC50 [18]: 0.2; Ratio EC50 [19]: 2; EC50 [20]: 6.9 nM; Ratio EC50 [21]: 0.7; Ratio EC50 [22]: 1 |
| O=C(NCc1ccc(F)cc1F)c1c(O)c2cc(CCCCCO)cnc2n(O)c1=O | 14300 | 29 | 12 | 32 | 0.3 | 24 | > 250000 | 8.3 | 1 | 1 |  |
